STAT3 activator – IL-6 driven STAT3 reporter potentiators, primary screen, U3A cells, luciferase, luminescence, MLSCN library; IL-6 STAT3-luciferase reporter; 100% = signal with IL-6 EC80 alone; activation (% of control), % at 5.6 µM; 190,000 compounds, 0.91% hits; AID 871, 2007;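 active = activation above the screen-wide mean of compound activation plus 3 SD, cut at about 130% in these data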
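Test system: human U3A cells carrying STAT3-luciferase construct; control set: IL-6-only wells as 100% reference; timing: compound pre-incubation 1 h before IL-6, then 6 h stimulation at 37 °C; also added: IL-6 stimulus at 33 ng/mL final; evaluation: % activation versus median of IL-6-stimulated wells; detection: reporter luminescence signal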
STAT3 blocker – IL-6 driven STAT3 reporter inhibitors, primary screen, U3A cells, luciferase, luminescence, MLSCN library; 190,000 compounds, 0.89% hits; IL-6 STAT3-luciferase reporter; host cell line lacks STAT1; AID 862, 2007; inhibition, % at 5.5 µM;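 active = inhibition above the mean inhibition across all screened compounds plus 3 SD, cut at about 44% in these data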
STAT1 inh-1 – STAT1 signaling inhibitors, primary screen, cell-based, HTS, luciferase reporter. NIH 3T3 STAT1-luciferase reporter, IFN-gamma, luminescence. inhibition, % at 5.5 µM. 200,000 compounds, 0.35% hits. AID 920, 2007;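 active = inhibition above a set limit, the mean inhibition across all tested compounds plus 3 SD, cut at about 34% in these data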
PPC-1+TRAIL kill – compounds killing PPC-1 cancer cells with TRAIL present, primary screen, TRAIL potentiator project, ATPLite luminescence, uHTS. PPC-1 cells + TRAIL, ATPLite viability luminescence. cell killing (% activity), % at 4 µM or 5 µM. 220,000 compounds, 0.41% hits;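 active = cell killing above 50% in the first pass at 4 µM, then a duplicate retest at 5 µM averaging 50% or more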
C8 TRAIL sens – viability loss with TRAIL in NB7+C8 cells, primary screen, TRAIL sensitizer project, cell-based, ATPlite luminescence | inhibition (viability loss, TRAIL sensitization), % at 10 µM | 360,000 compounds, 1% hits;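 active = compounds causing at least 50% loss of cell viability in the single-dose screen, relative to plate controls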
STAT1 inh-2 – STAT1 signaling inhibitors, confirmation, cell-based, HTS, luciferase reporter. shares compounds with STAT1 inh-1. NIH 3T3 STAT1-luciferase reporter, IFN-gamma, luminescence. inhibition, % at 5.5 µM. 200 compounds, 55% hits;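 active = triplicate mean inhibition exceeding the hit cutoff computed for the primary STAT1 screen, cut at about 35% in these data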
NFkB inh STAT1ct – NF-kB reporter inhibitors, TNF-alpha stimulated, counter-screen for STAT1 inhibitor project, cell-based, HEK293T, luciferase luminescence; inhibition, % at 5.7 µM; AID 1303, 2008; TNF-alpha induced; 200 compounds, 30% hits; shares compounds with STAT1 inh-1;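 active = inhibition above the mean of solvent-only control wells plus 3 SD of those wells, cut at about 15% in these data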
STAT3 inh STAT1c – STAT3 reporter inhibition by STAT1 hits, counter-screen for STAT1 inhibitor project, U3A cells, luciferase, luminescence, triplicate. shares compounds with STAT1 inh-1. IL-6 STAT3 luciferase reporter; cells lacking STAT1. inhibition, % at 5.7 µM. 200 compounds, 20% hits. AID 1310, 2008;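 active = inhibition above the mean of solvent-only control wells plus 3 SD, set per campaign, cut at about 25% in these data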
PPC-1 tox – cytotoxicity in PPC-1 cells, confirmation, cytotoxicity control for TRAIL apoptosis potentiator project, cell-based, ATP content luminescence | shares compounds with PPC-1+TRAIL kill | cytotoxicity, % at 5 µM | PPC-1 viability, ATPlite luminescence, overnight | 1,200 compounds, 50% hits;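 active = reconfirmed compounds whose average cytotoxicity reaches 50% or more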
Hits are given with their value; 0 = inactive; - = no result shown. Hits are enriched below; roughly 1.8% of the tested compounds scored in any of these assays.

SMILES | STAT3 activator | STAT3 blocker | STAT1 inh-1 | PPC-1+TRAIL kill | C8 TRAIL sens | STAT1 inh-2 | NFkB inh STAT1ct | STAT3 inh STAT1c | others
CN(C)S(=O)(=O)c1ccc(C(=O)Nc2ccc(S(=O)(=O)NC3=NCCCCC3)cc2)cc1 | 0 | 0 | 0 | 0 | 0 | - | - | - | PPC-1 tox=0
CCCCCCCCCCCCCCCCn1cc[n+](CC(C)=O)c1 | 0 | 0 | 0 | 0 | 0 | - | - | - | PPC-1 tox=0
COc1cc(C(=O)OCC(=O)Nc2sccc2C(N)=O)cc(OC)c1OC | 0 | 0 | 42 | 0 | 0 | 0 | 0 | 0
CCC(=O)Nc1ccc(-c2nc3ccccc3c(=O)o2)cc1 | 0 | 0 | 39 | 0 | 0 | 0 | 0 | 0
O=C(O)CCn1c(-c2ccccn2)nc2ccccc21 | - | - | - | - | 0 | - | - | -
COc1ccc(N=Nc2ccc(O)c3ncccc23)cc1 | - | - | - | 0 | 0 | - | - | - | PPC-1 tox=0
CS(=O)(=O)Nc1ccc(C2=NN(C(=O)c3ccco3)C(c3cccc(F)c3)C2)cc1 (stereo not given) | 0 | 0 | 56 | 0 | 0 | 0 | 0 | 0
O=C(Cc1csc(N2CCOCC2)n1)N/N=C/c1ccccc1C(=O)O | - | - | - | 0 | 0 | - | - | -
CCOC(=O)C(=CNc1cc(C)nn1-c1ccccc1)C(=O)OCC | 0 | 0 | 52 | 0 | 0 | 46 | 0 | 0
O=C(NC(=S)NC(c1ccccc1)c1ccncc1)c1ccccc1 (stereo not given) | 0 | 0 | 62 | 0 | 0 | 57 | 20 | 0
CCOC(=O)N1CCC(N2C(=O)c3ccccc3C2Nc2cccnc2)CC1 (stereo not given) | 0 | 0 | 34 | 0 | 0 | 0 | 0 | 0
O=C(C1CCC(CNS(=O)(=O)c2cccc3nsnc23)CC1)N1CCN(c2ccccn2)CC1 (stereo not given) | 0 | 0 | 35 | 0 | 0 | 0 | 0 | 0
O=C1Oc2ccccc2C(=O)/C1=C\N1CCN(c2ccccc2)CC1 | 0 | 0 | 0 | 0 | 0 | - | - | -
Cc1cccc(-n2cccc2)c1C#N | 0 | 0 | 0 | 0 | 0 | - | - | - | PPC-1 tox=0
COc1ccc(C2C(C(=O)N3CCC(C(N)=O)CC3)CC(=O)N2c2ccc(OC)cc2)cc1 (stereo not given) | 0 | 0 | 0 | 0 | 0 | - | - | -
O=C(c1ccco1)N1CCN(c2ccnc3cc(Cl)ccc23)CC1 | 0 | 0 | 35 | 0 | 0 | 43 | 24 | 0
Cc1c(NC(=O)c2cc(-c3ccccc3)nc3ccccc23)c(=O)n(-c2ccccc2)n1C | - | - | - | - | 0 | - | - | -
COc1cc(C2C3=C(COC3=O)Oc3cc4c(cc32)OCO4)cc(OC)c1OC(C)=O (stereo not given) | - | - | - | - | 0 | - | - | -
O=C(c1ccc2c(c1)N(Cc1ccccc1)C(=O)c1ccccc1S2)N1CCCC1 | 0 | 0 | 52 | 0 | 0 | 45 | 0 | 0
Cc1ccc(C2C(N)C(=O)N2c2ccc(C)cc2)cc1 (stereo not given) | - | - | - | - | 0 | - | - | -
N=c1ncn(C2OC(CO)C(O)C2O)c2nc(Br)[nH]c12 (stereo not given) | - | - | - | - | 0 | - | - | -
COc1ccc(-n2c(SCc3cccnc3)nc3c(c2=O)SCC3)cc1OC | 0 | 0 | 45 | 0 | 0 | 35 | 0 | 0
Cc1cccc(N(Cc2ccccc2)C(=O)CCl)c1 | 0 | 0 | 35 | 0 | 96 | 0 | 0 | 29
O=C(Cn1ccc(=O)[nH]c1=O)c1ccc([N+](=O)[O-])o1 | - | - | - | - | 0 | - | - | -
Cc1nc(N)nc(N)c1/C=C/C(C)(C)c1ccc(Cl)cc1 | 0 | 0 | 38 | 51 | 76 | 38 | 28 | 40 | PPC-1 tox=0
CCOc1ccc(-c2nc(CSCC(=O)NCc3ccco3)c(C)o2)cc1 | 0 | 0 | 90 | 0 | 0 | 91 | 49 | 0

High-throughput results from PubChem BioAssay.
